Key:
[1] = Lipophilicity, log D of the compound at pH 7.4; type: physicochemical; settings: buffer
[2] = target: Voltage-gated inwardly rectifying potassium channel KCNH2 (Homo sapiens, UniProt Q12809); experiment: Inhibition of human ERG channel expressed in CHO cells by patch clamp assay
[3] = Dissociation constant, pKa of the compound; type: physicochemical
[4] = Intrinsic clearance in human liver microsomes at 1 mg/ml; type: ADME, Microsome; settings: read-out: CLH
In short: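 Compound incubated 45 min at 37 °C with human liver microsomes at 1 mg/mL. CLint is taken from the rate of parent disappearance.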

Cytochrome P450 3A4 [5] = target: T1, Cytochrome P450 3A4 (Homo sapiens, UniProt P08684); experiment: Inhibition of human recombinant CYP3A4 coexpressed in Escherichia coli; type: ADME
T1 sequence (P08684 whole entry, canonical isoform): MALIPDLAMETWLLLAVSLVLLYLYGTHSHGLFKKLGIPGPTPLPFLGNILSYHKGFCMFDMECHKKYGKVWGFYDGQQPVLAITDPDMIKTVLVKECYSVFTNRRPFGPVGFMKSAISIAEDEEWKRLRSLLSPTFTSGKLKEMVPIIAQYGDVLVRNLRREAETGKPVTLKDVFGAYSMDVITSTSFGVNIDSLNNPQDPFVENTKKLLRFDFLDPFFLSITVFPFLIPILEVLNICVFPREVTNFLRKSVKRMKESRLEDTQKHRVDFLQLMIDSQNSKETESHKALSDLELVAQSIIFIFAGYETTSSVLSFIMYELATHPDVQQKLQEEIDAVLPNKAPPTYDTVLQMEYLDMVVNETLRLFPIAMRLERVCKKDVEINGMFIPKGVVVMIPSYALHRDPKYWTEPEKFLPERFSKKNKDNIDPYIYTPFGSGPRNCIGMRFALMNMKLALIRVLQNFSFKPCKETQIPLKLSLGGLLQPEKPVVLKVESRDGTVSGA
In short: (§1)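 Human recombinant cytochrome P450s at 37 °C. Read-out is inhibition of metabolic degradation of each isoform's substrate. Percent inhibition is measured at five test concentrations and converted to IC50.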

Cytochrome P450 2D6 [6] = target: T2, Cytochrome P450 2D6 (Homo sapiens, UniProt P10635); experiment: Inhibition of human recombinant CYP2D6 coexpressed in Escherichia coli; type: ADME; in short: as §1
T2 sequence (P10635 whole entry): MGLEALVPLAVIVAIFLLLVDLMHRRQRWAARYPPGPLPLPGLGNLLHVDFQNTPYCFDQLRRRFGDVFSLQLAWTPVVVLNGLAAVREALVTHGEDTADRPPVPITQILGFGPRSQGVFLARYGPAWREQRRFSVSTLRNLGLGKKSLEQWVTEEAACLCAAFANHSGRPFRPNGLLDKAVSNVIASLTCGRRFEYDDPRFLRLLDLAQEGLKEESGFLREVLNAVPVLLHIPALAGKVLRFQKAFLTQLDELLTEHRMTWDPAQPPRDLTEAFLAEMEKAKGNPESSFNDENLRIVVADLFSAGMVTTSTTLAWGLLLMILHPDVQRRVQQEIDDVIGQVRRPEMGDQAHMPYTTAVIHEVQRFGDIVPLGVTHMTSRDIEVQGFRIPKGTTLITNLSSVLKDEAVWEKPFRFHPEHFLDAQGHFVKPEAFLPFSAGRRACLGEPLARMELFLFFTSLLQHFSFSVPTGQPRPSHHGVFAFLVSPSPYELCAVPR

Cytochrome P450 2C8 [7] = target: T3, Cytochrome P450 2C8 (Homo sapiens, UniProt P10632); experiment: Inhibition of human recombinant CYP2C8 coexpressed in Escherichia coli; type: ADME; in short: as §1
T3 sequence (P10632 whole entry): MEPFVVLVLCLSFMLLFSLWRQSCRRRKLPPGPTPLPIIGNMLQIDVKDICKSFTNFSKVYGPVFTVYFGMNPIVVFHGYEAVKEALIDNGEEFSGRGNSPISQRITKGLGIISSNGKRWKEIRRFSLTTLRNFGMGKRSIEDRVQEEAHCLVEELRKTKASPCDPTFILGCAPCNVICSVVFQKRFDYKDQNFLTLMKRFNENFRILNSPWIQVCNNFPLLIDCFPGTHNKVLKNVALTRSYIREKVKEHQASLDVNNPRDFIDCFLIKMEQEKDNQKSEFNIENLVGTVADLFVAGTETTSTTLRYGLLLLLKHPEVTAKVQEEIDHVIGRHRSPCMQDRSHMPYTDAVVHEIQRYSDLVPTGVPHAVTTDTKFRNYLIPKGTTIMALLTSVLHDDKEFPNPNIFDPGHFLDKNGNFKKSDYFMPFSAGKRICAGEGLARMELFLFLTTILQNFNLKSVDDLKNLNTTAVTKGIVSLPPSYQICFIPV

Cytochrome P450 2C9 [8] = target: T4, Cytochrome P450 2C9 (Homo sapiens, UniProt P11712); experiment: Inhibition of human recombinant CYP2C9 coexpressed in Escherichia coli; type: ADME; in short: as §1
T4 sequence (P11712 whole entry): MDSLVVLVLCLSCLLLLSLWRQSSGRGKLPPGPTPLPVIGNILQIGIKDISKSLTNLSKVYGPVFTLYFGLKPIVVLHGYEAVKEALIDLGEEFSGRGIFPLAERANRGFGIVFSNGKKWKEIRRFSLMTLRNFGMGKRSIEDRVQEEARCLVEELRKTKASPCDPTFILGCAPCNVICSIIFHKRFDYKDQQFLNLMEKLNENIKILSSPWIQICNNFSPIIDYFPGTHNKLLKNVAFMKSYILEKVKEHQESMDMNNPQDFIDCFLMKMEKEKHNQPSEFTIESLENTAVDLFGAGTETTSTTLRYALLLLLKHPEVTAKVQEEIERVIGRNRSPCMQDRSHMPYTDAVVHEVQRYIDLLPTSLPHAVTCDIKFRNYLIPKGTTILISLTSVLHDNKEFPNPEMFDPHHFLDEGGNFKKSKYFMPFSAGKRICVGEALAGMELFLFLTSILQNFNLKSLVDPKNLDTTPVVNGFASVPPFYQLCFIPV

Cytochrome P450 2C19 [9] = target: T5, Cytochrome P450 2C19 (Homo sapiens, UniProt P33261); experiment: Inhibition of human recombinant CYP2C19 coexpressed in Escherichia coli; type: ADME; in short: as §1
T5 sequence (P33261 whole entry): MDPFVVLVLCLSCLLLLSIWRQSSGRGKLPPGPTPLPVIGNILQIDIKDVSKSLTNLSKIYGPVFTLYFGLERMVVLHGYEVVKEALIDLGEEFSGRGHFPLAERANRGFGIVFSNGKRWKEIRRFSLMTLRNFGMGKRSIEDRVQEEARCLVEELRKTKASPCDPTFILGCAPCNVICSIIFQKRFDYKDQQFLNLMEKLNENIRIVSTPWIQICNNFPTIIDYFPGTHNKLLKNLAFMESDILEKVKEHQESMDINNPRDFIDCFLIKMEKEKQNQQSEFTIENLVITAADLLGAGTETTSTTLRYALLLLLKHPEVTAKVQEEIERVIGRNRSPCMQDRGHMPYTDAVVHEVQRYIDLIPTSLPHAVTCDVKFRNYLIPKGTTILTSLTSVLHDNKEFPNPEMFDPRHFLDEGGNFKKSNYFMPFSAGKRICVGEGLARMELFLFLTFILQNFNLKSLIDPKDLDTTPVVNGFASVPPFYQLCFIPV

Cytochrome P450 1A2 [10] = target: T6, Cytochrome P450 1A2 (Homo sapiens, UniProt P05177); experiment: Inhibition of human recombinant CYP1A2 coexpressed in Escherichia coli using phenacetin as probe; type: ADME; in short: as §1
T6 sequence (P05177 whole entry): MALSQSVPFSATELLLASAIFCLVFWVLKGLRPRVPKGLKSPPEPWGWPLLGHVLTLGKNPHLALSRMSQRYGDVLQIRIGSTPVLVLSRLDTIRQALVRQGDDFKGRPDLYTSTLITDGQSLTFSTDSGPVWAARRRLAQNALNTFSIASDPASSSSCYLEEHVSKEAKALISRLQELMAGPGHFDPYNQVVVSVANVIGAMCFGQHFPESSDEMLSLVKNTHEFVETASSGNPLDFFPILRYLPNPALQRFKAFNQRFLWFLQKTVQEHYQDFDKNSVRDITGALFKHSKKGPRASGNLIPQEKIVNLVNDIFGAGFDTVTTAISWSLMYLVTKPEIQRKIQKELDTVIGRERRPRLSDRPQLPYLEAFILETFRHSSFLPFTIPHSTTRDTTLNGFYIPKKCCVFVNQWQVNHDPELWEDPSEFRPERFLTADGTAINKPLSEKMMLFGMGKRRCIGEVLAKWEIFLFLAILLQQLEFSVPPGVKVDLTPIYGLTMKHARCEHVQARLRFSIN

CYP3A4 = CYP3A4 (Homo sapiens, UniProt P08684); experiment: Time dependent inhibition of human recombinant CYP3A4 coexpressed in Escherichia coli at 50 uM using midazolam as probe; type: ADME
Sequence of CYP3A4 (P08684 whole entry): as the sequence (P08684 whole entry, canonical isoform) above
In short: (§2)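 Time-dependent inhibition of human recombinant P450s. Compound is preincubated 30 min at 37 °C with and without NADPH, then percent inhibition is read. Run at 10 and 50 μM, with the 50 μM value reported.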

CYP2D6 = CYP2D6 (Homo sapiens, UniProt P10635); experiment: Time dependent inhibition of human recombinant CYP2D6 coexpressed in Escherichia coli at 50 uM using bufuralol as probe; type: ADME; in short: as §2
Sequence of CYP2D6 (P10635 whole entry): as the sequence (P10635 whole entry) above

CYP2C8 = target: T7, CYP2C8 (Homo sapiens, UniProt P10632); experiment: Time dependent inhibition of human recombinant CYP2C8 coexpressed in Escherichia coli at 50 uM using amodiaquine as probe; type: ADME; in short: as §2
T7 sequence (P10632 whole entry): T3 sequence (P10632 whole entry)

CYP2C9 = CYP2C9 (Homo sapiens, UniProt P11712); experiment: Time dependent inhibition of human recombinant CYP2C9 coexpressed in Escherichia coli at 50 uM using diclofenac as probe; type: ADME; in short: as §2
Sequence of CYP2C9 (P11712 whole entry): as the sequence (P11712 whole entry) above

CYP2C19 = CYP2C19 (Homo sapiens, UniProt P33261); experiment: Time dependent inhibition of human recombinant CYP2C19 coexpressed in Escherichia coli at 50 uM using mephenytoin as probe; type: ADME; in short: as §2
Sequence of CYP2C19 (P33261 whole entry): as the sequence (P33261 whole entry) above

CYP1A2 = target: T8, CYP1A2 (Homo sapiens, UniProt P05177); experiment: Time dependent inhibition of human recombinant CYP1A2 coexpressed in Escherichia coli at 50 uM using phenacetin as probe; type: ADME; in short: as §2
T8 sequence (P05177 whole entry): T6 sequence (P05177 whole entry)

Cytochrome P450 3A4 [11] = target: T1, Cytochrome P450 3A4; experiment: Activity of human recombinant CYP3A4 assessed as enzyme contribution towards compound metabolism at 37 degC; type: ADME; design: concentration or dose not given beside the values
In short: (§3)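 CYP reaction phenotyping with human recombinant P450 isoforms at 37 °C. Each isoform's share of compound metabolism is given as percent contribution relative to the other isoforms in the test.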

Cytochrome P450 2D6 [12] = target: T2, Cytochrome P450 2D6; experiment: Activity of human recombinant CYP2D6 assessed as enzyme contribution towards compound metabolism at 37 degC; type: ADME; in short: as §3
Cytochrome P450 1A2 [13] = target: T6, Cytochrome P450 1A2; experiment: Activity of human recombinant CYP1A2 assessed as enzyme contribution towards compound metabolism at 37 degC; type: ADME; in short: as §3
Cytochrome P450 2C9 [14] = target: T4, Cytochrome P450 2C9; experiment: Activity of human recombinant CYP2C9 assessed as enzyme contribution towards compound metabolism at 37 degC; type: ADME; in short: as §3
Cytochrome P450 2C19 [15] = target: T5, Cytochrome P450 2C19; experiment: Activity of human recombinant CYP2C19 assessed as enzyme contribution towards compound metabolism at 37 degC; type: ADME; in short: as §3
Cytochrome P450 2C8 [16] = target: T3, Cytochrome P450 2C8; experiment: Activity of human recombinant CYP2C8 assessed as enzyme contribution towards compound metabolism at 37 degC; type: ADME; in short: as §3

Sequence of Voltage-gated inwardly rectifying potassium channel KCNH2 (Q12809 whole entry): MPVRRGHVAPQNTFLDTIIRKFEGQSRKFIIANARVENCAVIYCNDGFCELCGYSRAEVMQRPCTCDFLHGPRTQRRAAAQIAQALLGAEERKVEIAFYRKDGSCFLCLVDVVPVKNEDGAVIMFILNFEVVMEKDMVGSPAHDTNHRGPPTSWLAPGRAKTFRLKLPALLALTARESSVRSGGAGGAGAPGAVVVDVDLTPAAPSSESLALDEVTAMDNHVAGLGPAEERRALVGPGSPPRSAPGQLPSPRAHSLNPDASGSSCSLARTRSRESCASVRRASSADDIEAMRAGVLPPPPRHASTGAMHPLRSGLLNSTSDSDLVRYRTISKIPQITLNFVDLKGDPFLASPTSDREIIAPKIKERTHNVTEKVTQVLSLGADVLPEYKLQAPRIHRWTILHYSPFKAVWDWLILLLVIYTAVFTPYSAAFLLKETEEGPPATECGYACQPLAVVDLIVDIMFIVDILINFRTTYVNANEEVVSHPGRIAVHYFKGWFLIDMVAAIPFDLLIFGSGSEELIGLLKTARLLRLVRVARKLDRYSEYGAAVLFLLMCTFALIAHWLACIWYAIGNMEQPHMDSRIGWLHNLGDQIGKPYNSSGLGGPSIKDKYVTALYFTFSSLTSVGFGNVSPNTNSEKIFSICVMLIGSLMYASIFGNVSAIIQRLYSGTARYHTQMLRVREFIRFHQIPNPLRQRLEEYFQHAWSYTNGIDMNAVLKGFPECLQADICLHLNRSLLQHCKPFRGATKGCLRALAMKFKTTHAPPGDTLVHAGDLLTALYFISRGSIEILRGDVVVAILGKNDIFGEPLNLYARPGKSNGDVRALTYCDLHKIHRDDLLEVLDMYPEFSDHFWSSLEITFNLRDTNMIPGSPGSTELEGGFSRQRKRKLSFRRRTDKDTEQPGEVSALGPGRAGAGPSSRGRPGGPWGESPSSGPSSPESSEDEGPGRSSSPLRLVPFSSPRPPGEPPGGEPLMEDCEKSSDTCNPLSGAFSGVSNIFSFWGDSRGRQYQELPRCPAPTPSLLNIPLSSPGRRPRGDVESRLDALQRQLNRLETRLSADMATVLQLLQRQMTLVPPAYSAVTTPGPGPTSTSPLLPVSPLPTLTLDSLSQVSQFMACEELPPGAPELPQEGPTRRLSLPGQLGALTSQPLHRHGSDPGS

| Structure (SMILES) | logD [1] | microsomal CLint [4] [µL/min/mg] | IC50 (Cytochrome P450 3A4 [5]) [µM] | IC50 (Cytochrome P450 2D6 [6]) [µM] | IC50 (Cytochrome P450 2C8 [7]) [µM] | IC50 (Cytochrome P450 2C9 [8]) [µM] | IC50 (Cytochrome P450 2C19 [9]) [µM] | IC50 (Cytochrome P450 1A2 [10]) [µM] | inhibition at 50 µM (CYP3A4) [%] | inhibition at 50 µM (CYP2D6) [%] | inhibition at 50 µM (CYP2C8) [%] | inhibition at 50 µM (CYP2C9) [%] | inhibition at 50 µM (CYP2C19) [%] | inhibition at 50 µM (CYP1A2) [%] | Activity (Cytochrome P450 3A4 [11]) [%] | Activity (Cytochrome P450 2D6 [12]) [%] | Activity (Cytochrome P450 1A2 [13]) [%] | CYP isoform contribution to compound metabolism (Cytochrome P450 2C9 [14]) [%] | Activity (Cytochrome P450 2C19 [15]) [%] | Activity (Cytochrome P450 2C8 [16]) [%] | further results |
| --- | --- | --- | --- | --- | --- | --- | --- | --- | --- | --- | --- | --- | --- | --- | --- | --- | --- | --- | --- | --- | --- |
| C[C@@H](Oc1nnc(-c2ccncc2)n1C)c1nnc(-c2cccc(Cl)c2)o1 | 2.3 |  |  |  |  |  |  |  |  |  |  |  |  |  |  |  |  |  |  |  | IC50 [2]: 21.5 µM; pKa [3]: 3.7 |
| c1cc(-c2noc(C3CCCCC3)n2)ccn1 |  | 83 | 10.2 | 10 | > 20 | 17.6 | 1.2 | 2.4 | < 7 | < 9 | < 13 | < 19 | < 12 | < 7 | 17.7 | 8.6 | 29.5 | 4.7 | 38 | 1.5 |  |
| Clc1cc(-c2nc(CSc3nnc(-c4ccncc4)n3C3CC3)no2)ccn1 |  | > 300 | 14.2 | > 20 | > 20 | > 20 | > 20 | > 20 | 30 | < 11 | < 14 | < 19 | < 12 | < 10 | 99.5 | 0 | 0.2 | 0 | 0.1 | 0.2 |  |
| O=C(NC1CCCCC1)c1nnc(CS(=O)(=O)c2ccccc2)o1 |  | < 5 | > 20 | > 20 | > 20 | > 20 | > 20 | > 20 | < 7 | < 9 | < 13 | < 19 | < 12 | < 7 | 52.2 | 2.4 | 0 | 0 | 45.4 | 0 |  |
| c1cc(-c2nnc(C3CCCCC3)o2)ccn1 |  | 17 | > 20 | > 20 | > 20 | > 20 | 1.3 | > 20 | < 7 | < 11 | < 14 | < 19 | 13 | < 10 | 11.7 | 1.1 | 68.5 | 2.4 | 14.8 | 1.5 |  |

The next lines start with results.

| logD [1] | microsomal CLint [4] [µL/min/mg] | IC50 (Cytochrome P450 3A4 [5]) [µM] | IC50 (Cytochrome P450 2D6 [6]) [µM] | IC50 (Cytochrome P450 2C8 [7]) [µM] | IC50 (Cytochrome P450 2C9 [8]) [µM] | IC50 (Cytochrome P450 2C19 [9]) [µM] | IC50 (Cytochrome P450 1A2 [10]) [µM] | inhibition at 50 µM (CYP3A4) [%] | inhibition at 50 µM (CYP2D6) [%] | inhibition at 50 µM (CYP2C8) [%] | inhibition at 50 µM (CYP2C9) [%] | inhibition at 50 µM (CYP2C19) [%] | inhibition at 50 µM (CYP1A2) [%] | Activity (Cytochrome P450 3A4 [11]) [%] | Activity (Cytochrome P450 2D6 [12]) [%] | Activity (Cytochrome P450 1A2 [13]) [%] | CYP isoform contribution to compound metabolism (Cytochrome P450 2C9 [14]) [%] | Activity (Cytochrome P450 2C19 [15]) [%] | Activity (Cytochrome P450 2C8 [16]) [%] | Structure (SMILES) | further results |
| --- | --- | --- | --- | --- | --- | --- | --- | --- | --- | --- | --- | --- | --- | --- | --- | --- | --- | --- | --- | --- | --- |
| 3.1 |  |  |  |  |  |  |  |  |  |  |  |  |  |  |  |  |  |  |  | CN(Cc1nc2ccccc2c(=O)[nH]1)Cc1nc(-c2ccccc2)no1 | pKa [3]: 2.1 |
| 3.9 |  |  |  |  |  |  |  |  |  |  |  |  |  |  |  |  |  |  |  | c1ccc(-c2nnc(CN3CCN(Cc4nc5ccccc5s4)CC3)o2)cc1 | IC50 [2]: 30 µM; pKa [3]: 4.4 |
|  | 93 | 14.6 | 9.4 | > 20 | 2.2 | 1.3 | > 20 | 42 | < 11 | < 14 | < 19 | < 12 | < 10 | 99.8 | 0.1 | 0 | 0.1 | 0.1 | 0 | O=C(NCc1ccncc1)c1nc(CS(=O)(=O)c2ccccc2)no1 |  |
| 5.1 | 9 | > 20 | 10.2 | > 20 |  | > 20 | > 20 | 9 | < 9 | < 13 | < 19 | < 12 | < 7 | 92.1 | 2.3 | 1.5 | 1 | 2.2 | 0.9 | c1ccc(CN2CCN(Cc3nc(-c4ccccc4)no3)CC2)cc1 | pKa [3]: 6.7 |
